Common to all, as to format: functional
Test [1] concerns Staphylococcus aureus. Put plainly: Antibacterial activity against methicillin-susceptible Staphylococcus aureus by agar microdilution method. The gist of the method: (§1)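 MIC by agar microdilution following NCCLS standard M7-A6 (2003), tested against clinical isolates: MRSA n = 6, MRSE n = 5, MSSA n = 5, MSSE n = 5; values given as a single MIC or a range across isolates.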
Test [2] concerns Staphylococcus aureus. Put plainly: Antibacterial activity against methicillin-resistant Staphylococcus aureus by agar microdilution method. The gist of the method:
as §1

In test [3] the test system is Staphylococcus epidermidis. Briefly: Antibacterial activity against methicillin-susceptible Staphylococcus epidermidis by agar microdilution method. The gist of the method: as §1
Test [4] concerns Staphylococcus epidermidis. Put plainly: Antibacterial activity against methicillin-resistant Staphylococcus epidermidis by agar microdilution method. The gist of the method: as §1
Test [5] has as its system Streptococcus pneumoniae. Put plainly: Antibacterial activity against Streptococcus pneumoniae by agar microdilution method. The procedure, abridged: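 MIC read by agar microdilution following NCCLS standard M7-A6 (2003), against a panel of 3 Streptococcus pneumoniae clinical isolates. Values in µg/mL, given as a range where the isolates differed.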
Test [6] relates to Staphylococcus aureus. Put plainly: Ratio of Linezolid MIC to compound MIC for methicillin-susceptible Staphylococcus aureus.
For test [7], the system named is Staphylococcus epidermidis. Put plainly: Ratio of Linezolid MIC to compound MIC for methicillin-susceptible Staphylococcus epidermidis.
The test system of test [8] is Streptococcus pneumoniae. Briefly: Ratio of Linezolid MIC to compound MIC for Streptococcus pneumoniae.

Molecules are shown by their SMILES. ≈ marks a conversion by molar mass, not a printed value.

`C=C[C@]1(C)C[C@@H](OC(=O)N2Cc3ccccc3C2=O)[C@]2(C)[C@H](C)CC[C@]3(CCC(=O)[C@H]32)[C@@H](C)[C@@H]1O`: the MIC in test [1], in test [2], in test [3], in test [4] and in test [5] was 0.125 µg/mL (≈ 0.261 µM) each time. Besides, the Ratio in test [6], in test [7] and in test [8] was 4 throughout.

Consider `C=C[C@]1(C)C[C@@H](OC(=O)N2Cc3ccc(F)cc3C2=O)[C@]2(C)[C@H](C)CC[C@]3(CCC(=O)[C@H]32)[C@@H](C)[C@@H]1O`, for which the MIC in test [1], in test [2], in test [3], in test [4] and in test [5] was 0.125 µg/mL (≈ 0.251 µM) in each case. The Ratio in test [6], in test [7] and in test [8] was 4 each time.

With `C=C[C@]1(C)C[C@@H](OC(=O)N2Cc3cc(N4CCN(C)CC4)ccc3C2=O)[C@]2(C)[C@H](C)CC[C@]3(CCC(=O)[C@H]32)[C@@H](C)[C@@H]1O`, the minimum inhibitory concentration (MIC) in test [1] was determined as 0.125 µg/mL (≈ 0.216 µM); in test [2] it was 0.125 µg/mL (≈ 0.216 µM); in test [3], 0.125 µg/mL (≈ 0.216 µM); in test [4], 0.125 µg/mL (≈ 0.216 µM); in test [5], 0.25 µg/mL (≈ 0.433 µM). Also, the Ratio in test [6], in test [7] and in test [8] was 4 each time.

Take `C=C[C@]1(C)C[C@@H](OC(=O)N2Cc3cc(N)ccc3C2=O)[C@]2(C)[C@H](C)CC[C@]3(CCC(=O)[C@H]32)[C@@H](C)[C@@H]1O`: the minimal inhibitory concentration (MIC) in test [1], in test [2], in test [3], in test [4] and in test [5] was 0.125 µg/mL (≈ 0.253 µM) throughout. For the same molecule, the Ratio in test [6], in test [7] and in test [8] was 4 in each case.

Consider `C=C[C@]1(C)C[C@@H](OC(=O)N2Cc3ccc(NC(=O)CN4CCN(C)CC4)cc3C2=O)[C@]2(C)[C@H](C)CC[C@]3(CCC(=O)[C@H]32)[C@@H](C)[C@@H]1O`, for which the minimal inhibitory concentration (MIC) in test [1], in test [2], in test [3], in test [4] and in test [5] was 0.5 µg/mL (≈ 0.788 µM) each time.

For `C=C[C@]1(C)C[C@@H](OC(=O)N2Cc3ccc(NC(=O)CN4CCN(CCO)CC4)cc3C2=O)[C@]2(C)[C@H](C)CC[C@]3(CCC(=O)[C@H]32)[C@@H](C)[C@@H]1O`, the minimum inhibitory concentration (MIC) came to 0.5 µg/mL (≈ 0.752 µM) in test [1]; 0.5 µg/mL (≈ 0.752 µM) in test [2]; 0.25 µg/mL (≈ 0.376 µM) in test [3]; 0.25 µg/mL (≈ 0.376 µM) in test [4]; 0.5 µg/mL (≈ 0.752 µM) in test [5].

With `C=C[C@]1(C)C[C@@H](OC(=O)N2Cc3ccc(NC(=O)CCN4CCOCC4)cc3C2=O)[C@]2(C)[C@H](C)CC[C@]3(CCC(=O)[C@H]32)[C@@H](C)[C@@H]1O`, the minimum inhibitory concentration (MIC) came out at 0.5 µg/mL (≈ 0.786 µM) in test [1]; 0.5 µg/mL (≈ 0.786 µM) in test [2]; 0.25 µg/mL (≈ 0.393 µM) in test [3]; 0.25 µg/mL (≈ 0.393 µM) in test [4]; 0.5 µg/mL (≈ 0.786 µM) in test [5].

On to `C=C[C@]1(C)C[C@@H](OC(=O)N2Cc3ccc(NC(=O)CCN4CCN(C)CC4)cc3C2=O)[C@]2(C)[C@H](C)CC[C@]3(CCC(=O)[C@H]32)[C@@H](C)[C@@H]1O`, for which the MIC in test [1], in test [2], in test [3], in test [4] and in test [5] was 0.5 µg/mL (≈ 0.771 µM) throughout.

On to `C=C[C@]1(C)C[C@@H](OC(=O)N2Cc3ccc(NC(=O)CCN4CCN(CCO)CC4)cc3C2=O)[C@]2(C)[C@H](C)CC[C@]3(CCC(=O)[C@H]32)[C@@H](C)[C@@H]1O`, for which the minimum inhibitory concentration (MIC) in test [1] is 2 µg/mL (≈ 2.95 µM); in test [2] it was 2 µg/mL (≈ 2.95 µM); in test [3] it was 2 µg/mL (≈ 2.95 µM); in test [4], 2 µg/mL (≈ 2.95 µM); in test [5], 4 µg/mL (≈ 5.89 µM).

For the molecule `C=C[C@]1(C)C[C@@H](OC(=O)N2Cc3c(NC(=O)[C@@H](N)C(C)C)cccc3C2=O)[C@]2(C)[C@H](C)CC[C@]3(CCC(=O)[C@H]32)[C@@H](C)[C@@H]1O.Cl`, the MIC in test [1], in test [2], in test [3], in test [4] and in test [5] was 0.5 µg/mL throughout.

For `C=C[C@]1(C)C[C@@H](OC(=O)N2Cc3ccc(NC(=O)[C@H](C)N)cc3C2=O)[C@]2(C)[C@H](C)CC[C@]3(CCC(=O)[C@H]32)[C@@H](C)[C@@H]1O.Cl`, the minimum inhibitory concentration (MIC) in test [1], in test [2], in test [3], in test [4] and in test [5] was 0.5 µg/mL throughout.

Take `C=C[C@]1(C)C[C@@H](OC(=O)N2Cc3ccc(NC(=O)[C@@H](N)C(C)C)cc3C2=O)[C@]2(C)[C@H](C)CC[C@]3(CCC(=O)[C@H]32)[C@@H](C)[C@@H]1O.Cl`: the MIC in test [1] worked out at 1 µg/mL; in test [2], 1 µg/mL; in test [3] it was 1 µg/mL; in test [4] it was 1 µg/mL; in test [5], 2 µg/mL.

`C=C[C@]1(C)C[C@@H](OC(=O)N2CCc3cc(OC)ccc3C2=O)[C@]2(C)[C@H](C)CC[C@]3(CCC(=O)[C@H]32)[C@@H](C)[C@@H]1O`: the MIC is 1 µg/mL (≈ 1.91 µM) in test [1]; 2 µg/mL (≈ 3.82 µM) in test [2]; 1 µg/mL (≈ 1.91 µM) in test [3]; 0.5 µg/mL (≈ 0.955 µM) in test [4]; 2 µg/mL (≈ 3.82 µM) in test [5].

As to `C=C[C@]1(C)C[C@@H](OC(=O)N2CCc3ccccc3C2=O)[C@]2(C)[C@H](C)CC[C@]3(CCC(=O)[C@H]32)[C@@H](C)[C@@H]1O`, the minimum inhibitory concentration (MIC) in test [1], in test [2], in test [3], in test [4] and in test [5] was 0.25 µg/mL (≈ 0.506 µM) in each case.

In the case of `C=C[C@]1(C)C[C@@H](OC(=O)N2CCc3ccc([N+](=O)[O-])cc3C2=O)[C@]2(C)[C@H](C)CC[C@]3(CCC(=O)[C@H]32)[C@@H](C)[C@@H]1O`, the minimal inhibitory concentration (MIC) amounted to 1 µg/mL (≈ 1.86 µM) in test [1]; 1 µg/mL (≈ 1.86 µM) in test [2]; 1 µg/mL (≈ 1.86 µM) in test [3]; 1 µg/mL (≈ 1.86 µM) in test [4]; 2 µg/mL (≈ 3.71 µM) in test [5].

`C=C[C@]1(C)C[C@@H](OC(=O)N2CCc3cc(OCCN4CCOCC4)ccc3C2=O)[C@]2(C)[C@H](C)CC[C@]3(CCC(=O)[C@H]32)[C@@H](C)[C@@H]1O`: the MIC in test [1], in test [2], in test [3], in test [4] and in test [5] was 0.5 µg/mL (≈ 0.803 µM) each time.

As for `C=C[C@]1(C)C[C@@H](OC(=O)N2CCc3cc(OCCN4CCCCC4)ccc3C2=O)[C@]2(C)[C@H](C)CC[C@]3(CCC(=O)[C@H]32)[C@@H](C)[C@@H]1O`, the MIC in test [1] came to 0.5 µg/mL (≈ 0.805 µM); in test [2], 0.5 µg/mL (≈ 0.805 µM); in test [3], 0.5 µg/mL (≈ 0.805 µM); in test [4], 1 µg/mL (≈ 1.61 µM); in test [5], 1 µg/mL (≈ 1.61 µM).

Take `C=C[C@]1(C)C[C@@H](OC(=O)N2CCc3cc(OCCN4CCN(C)CC4)ccc3C2=O)[C@]2(C)[C@H](C)CC[C@]3(CCC(=O)[C@H]32)[C@@H](C)[C@@H]1O`: the MIC in test [1], in test [2], in test [3], in test [4] and in test [5] was 0.5 µg/mL (≈ 0.786 µM) each time.

Consider `C=C[C@]1(C)C[C@@H](OC(=O)N2CCc3cc(OCCCN4CCOCC4)ccc3C2=O)[C@]2(C)[C@H](C)CC[C@]3(CCC(=O)[C@H]32)[C@@H](C)[C@@H]1O`, for which the MIC in test [1], in test [2], in test [3], in test [4] and in test [5] was 0.5 µg/mL (≈ 0.785 µM) in each case.

Take `C=C[C@]1(C)C[C@@H](OC(=O)N2CCc3cc(OCCCN4CCCCC4)ccc3C2=O)[C@]2(C)[C@H](C)CC[C@]3(CCC(=O)[C@H]32)[C@@H](C)[C@@H]1O`: the minimal inhibitory concentration (MIC) in test [1], in test [2], in test [3], in test [4] and in test [5] was 0.5 µg/mL (≈ 0.788 µM) throughout.

With `C=C[C@]1(C)C[C@@H](OC(=O)N2CCc3cc(OCCCN4CCN(C)CC4)ccc3C2=O)[C@]2(C)[C@H](C)CC[C@]3(CCC(=O)[C@H]32)[C@@H](C)[C@@H]1O`, the minimal inhibitory concentration (MIC) in test [1], in test [2], in test [3], in test [4] and in test [5] was 0.5 µg/mL (≈ 0.769 µM) in each case.

With `C=C[C@]1(C)C[C@@H](OC(=O)N2CCc3cc(OCCCCN4CCOCC4)ccc3C2=O)[C@]2(C)[C@H](C)CC[C@]3(CCC(=O)[C@H]32)[C@@H](C)[C@@H]1O`, the MIC in test [1], in test [2], in test [3], in test [4] and in test [5] was 0.5 µg/mL (≈ 0.768 µM) in each case.

For `C=C[C@]1(C)C[C@@H](OC(=O)N2CCc3ccc(N)cc3C2=O)[C@]2(C)[C@H](C)CC[C@]3(CCC(=O)[C@H]32)[C@@H](C)[C@@H]1O`, the MIC in test [1], in test [2], in test [3], in test [4] and in test [5] was 0.0625 µg/mL (≈ 0.123 µM) throughout.

In the case of `C=C[C@]1(C)C[C@@H](OC(=O)CS[C@@H]2C[C@H]3CC[C@@H](C2)N3C)[C@]2(C)[C@H](C)CC[C@]3(CCC(=O)[C@H]32)[C@@H](C)[C@@H]1O` [RETAPAMULIN], the MIC in test [1] was found to be 0.0625 µg/mL (≈ 0.121 µM); in test [2], 0.125 µg/mL (≈ 0.241 µM); in test [3], 0.0625 µg/mL (≈ 0.121 µM); in test [4], 0.125 µg/mL (≈ 0.241 µM); in test [5], 0.0625 µg/mL (≈ 0.121 µM).
